Measurements: paper PMC3268818 (Journal of Molecular Biology, 2011)

What was measured:
[1] = SEC-coupled analytical light scattering; type: physicochemical, human; details: for oligomeric state in solution / Mw/Mn / dimer fraction / Rg/Rh / approximate mass of higher-order oligomer: ALS; for oligomeric state in solution / Rh / Mn / Mw/Mn / Mw / dimer fraction / Rg / Rg/Rh: pH 8, 10°C; for Rh: hydrodynamic radius, ALS (DLS); for Rh / Mn / Mw / Rg: at least three independent measurements; for Rh / Mn / Mw/Mn / Mw / Rg / Rg/Rh: ± one standard deviation; for Mn: number-average molar mass; for Mn / Mw / Rg: ALS (SLS); for Mw/Mn: polydispersity; for Mw: weighted-average molar mass; for Rg: radius of gyration; for Rg/Rh: shape ratio
In short: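 His-tagged human BclXL (residues 1–233 or 1–200) was expressed in E. coli and purified by Ni-NTA then SEC. It was run at 10–50μM starting concentration in 50mM sodium phosphate, 100mM NaCl, 1mM EDTA, 5mM β-mercaptoethanol, pH 8.0, on Superdex 200 at 1ml/min and 10°C. Mw, Mn and Rg came from triple-angle SLS (Zimm fit); Rh came from DLS at 90° (Stokes-Einstein). n≥3, ±SD.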

BclXL_FL [2] = experiment: TEM of negatively-stained BclXL_FL; design: species or system human; details: 25μM BclXL_FL alone; 50mM Sodium phosphate, pH 8.0, negative staining
In short: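 Full-length His-tagged human BclXL (residues 1–233) was expressed in E. coli and purified by Ni-NTA and SEC. It was imaged at 25μM, alone or with a 10-molar excess of a 20-mer BH3 peptide, in 50mM sodium phosphate pH 8.0. Samples were negatively stained and viewed by TEM at 80kV and 105,000 magnification.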

BclXL_FL [3] = experiment: DSC thermal stability of BclXL_FL; type: physicochemical, human; details: BclXL_FL alone, 50mM Sodium phosphate, pH 8.0, 10–50μM protein, 40–120°C, 1°C/min, 3atm, repeated at least three times
BclXL_FL [4] = experiment: Steady-state fluorescence; design: species or system human; details: BclXL_FL alone, 5μM; SSF, excitation 290nm, pH 8.0, 25 °C

Row | Substance | oligomeric state in solution [1] | Rh ([1]; Dimer) [Å] | Mn ([1]; Dimer) [kD] | Mw/Mn ([1]; Dimer) | Mw ([1]; Dimer) [kD] | Rh ([1]; Monomer) [Å] | Mn ([1]; Monomer) [kD] | Mw/Mn ([1]; Monomer) | dimer fraction [1] | other results
1 | BclXL_dTM: BclXL in which the TM domain is deleted (residues 1–200), human, with an N-terminal His-tag, expressed in Escherichia coli | largely monomeric in solution | 41 ± 3 | 54 ± 2 | 1.00 ± 0.01 | 54 ± 2 | 33 ± 2 | 28 ± 2 | 1.00 ± 0.00 | minor fraction | –
2 | BclXL_FL: Full-length BclXL (residues 1–233), human, with an N-terminal His-tag, expressed in Escherichia coli | predominantly associates into higher-order oligomers | 47 ± 2 | 61 ± 3 | 1.01 ± 0.01 | 62 ± 3 | 36 ± 1 | 31 ± 1 | 1.00 ± 0.01 | minor fraction | TEM appearance (BclXL_FL [2]): rod-like appearance in solution; melting temperature (Tm) (BclXL_FL [3]): > 120 °C; intrinsic fluorescence relative to BclXL_dTM (BclXL_FL [4]): much higher than that observed for the BclXL_dTM construct; Rh ([1]; Multimer): 99 ± 2 Å; Mn ([1]; Multimer): 321 ± 25 kD; Mw/Mn ([1]; Multimer): 1.14 ± 0.02; Rg ([1]; Multimer): 107 ± 4 Å; Rg/Rh ([1]; Multimer): 1.10 ± 0.01; Mw ([1]; Multimer): 361 ± 26 kD; Rh ([1]; Polymer): 175 ± 6 Å; Mn ([1]; Polymer): 3134 ± 147 kD; Rg ([1]; Polymer): 198 ± 8 Å; Rg/Rh ([1]; Polymer): 1.13 ± 0.02; Mw ([1]; Polymer): 3355 ± 188 kD; oligomer equilibrium on SEC re-analysis ([1]; SEC-resolved fractions re-analyzed on SEC column): reversible monomer-dimer-multimer-polymer equilibrium; approximate mass of higher-order oligomer ([1]; multimer): ~ 300 kD; approximate mass of higher-order oligomer ([1]; polymer): ~ 3000 kD
